Results pooled from the literature.
Protocols differ between the studies behind these lines.
Target: Maternal embryonic leucine zipper kinase (MELK, Homo sapiens, UniProt Q14680)

SMILES	read-out	action	technique	cell line	tested at	measurement	result
Cc1sc(C(=O)NC2COC2)cc1-n1cc(NC(=O)Nc2c(F)cccc2Cl)cn1	enzyme activity	inhibitor			10 µM	remaining activity	103%
C[C@@H](c1cccc(C#N)c1)n1cc(Cl)cc(C(N)=O)c1=N	cell-free assay		competition with immobilised ligand		1 µM	remaining binding	78%
COc1cc2ncnc(Nc3ccc(F)c(Cl)c3)c2cc1OCCCN1CCOCC1	cell-free assay				0.5 µM	remaining signal	77.7%
C[C@@]1(Cc2ccc(C#N)cc2)C(=O)N(c2cc(Cl)cc(Cl)c2)c2ncc(C(=O)NC3(c4nc(C5CCC5)no4)CC3)n21	cell-free assay		competition with immobilised ligand		1 µM	remaining binding	89%
CCN(CC)CCNC(=O)c1c(C)[nH]c(/C=C2\C(=O)Nc3ccc(F)cc32)c1C	enzyme activity	inhibitor			10 µM	inhibition	99%
CCN(CC)c1ccc(C2=NNC(=O)CC2C)cc1[N+](=O)[O-] (centres unmarked)	enzyme activity	inhibitor			10 µM	remaining activity	92%
CC/C(=N\NC(=O)NCc1cccc(O)c1)c1ccc(O)c(C)c1O	enzyme activity	inhibitor			0.1 µM	inhibition	0.7%
Cc1ncc([N+](=O)[O-])n1C(=NO)c1ccccc1C(F)(F)F	enzyme activity	inhibitor			10 µM	inhibition	13.9%
COc1ccc(COc2ccc(Cc3cnc(N)nc3N)cc2OC)cc1	cell-free assay				0.5 µM	remaining signal	102%
CN(C)CC#Cc1ccc(OCCCc2sc(N3CCc4cccc(C(=O)Nc5nc6ccccc6s5)c4C3)nc2C(=O)O)c(F)c1	cell-free assay		competition with immobilised ligand		1 µM	remaining binding	78%
COc1cc(Nc2cnc(C#N)c(O[C@H](C)CN(C)C)n2)ncc1-c1cnn(C)c1	enzyme activity	inhibitor	radiometric		10 µM	remaining activity	62%
CN1CC(Oc2cnc(C#N)cc2-c2ccn3nc(NC(=O)C4CC4)cc3c2)C1	enzyme activity	inhibitor			1 µM	inhibition	10%
Clc1ccc(Nc2nnc(Cc3ccncc3)c3ccccc23)cc1	cell-free assay				0.5 µM	remaining signal	83.7%
Oc1cccc(-c2nc(N3CCOCC3)c3oc4ncccc4c3n2)c1	enzyme activity	inhibitor			10 µM	remaining activity	104%
COc1cc(-c2cn(C3CCc4c(F)cccc4N(CC(F)(F)F)C3=O)nn2)ccc1-n1cnc(C)c1 (centres unmarked)	cell-free assay		competition with immobilised ligand		1 µM	remaining binding	100%
Cc1ccc(NC(=O)c2ccc(C)c(C(F)(F)F)c2)cc1C#Cc1nn(C2CCC(O)CC2)c2ncnc(N)c12 (centres unmarked)	cell-free assay				10 µM	remaining signal	23%

SMILES	read-out	action	technique	cell line	tested at	measurement	result
COc1cc(Cl)c(C(=O)N[C@@H](CN[C@H]2CC[C@@H](N)CC2)Cc2ccc(C#N)cc2)cc1-c1ccc(CN[C@H](C)c2ccc(C)cc2)o1	enzyme activity	inhibitor			1 µM	remaining activity	98%
C[C@H](c1ccnc(Nc2nc3ccc(-c4cc(N(C)C)ncn4)cc3[nH]2)c1)N1CCN(C(=O)CC(F)(F)F)CC1	cell-free assay		competition with immobilised ligand		0.1 µM	remaining binding	100%
Cc1cc(NC(=O)c2cccc3cc(-c4cccc5[nH]nc(N)c45)ccc23)ccc1F	enzyme activity	inhibitor			0.1 µM	activity vs control	93%
FC(F)(F)Oc1cccc(-c2cnc3ccc(-c4ccncc4)nn23)c1	enzyme activity	inhibitor	radiometric		5 µM	activity vs control	77%
CO[C@@H](C)c1c(Nc2ccc([C@@H](N(C)C(=O)C3CCS(=O)(=O)CC3)C(F)(F)F)cc2)cnc2cc(Cl)nn12	cell-free assay		competition with immobilised ligand		1 µM	remaining binding	52%
CCN1CCN(Cc2ccc(NC(=O)c3ccc(C)c(/C=C/c4cnc5[nH]ccc5c4OC)c3)cc2C(F)(F)F)CC1	target engagement in cells	inhibitor	chemoproteomics	A-375	50 nM	inhibition	-10.4%
CN(C)C(=O)Cn1cc(-c2nc([C@@](C)(c3ccc(-c4cnc(N)nc4)cc3)C3CC3)no2)cn1	cell-free assay		competition with immobilised ligand		1 µM	remaining binding	87%
Cc1ccc(Nc2nccc(N(C)c3ccc4c(C)n(C)nc4c3)n2)cc1S(N)(=O)=O	enzyme activity	inhibitor			0.3 µM	inhibition	7%
CNC(=O)Nc1ccc2c(c1)[C@@]1(CC2)OC(=O)N(CC(=O)N(Cc2ccc(F)cc2)[C@@H](C)C(F)(F)F)C1=O	cell-free assay		competition with immobilised ligand		1 µM	remaining binding	100%
O=C1Nc2ccc(Cl)cc2C1=Cc1cc(Cl)c(O)c(Cl)c1	cell-free assay				0.5 µM	remaining signal	83.6%
CNC(=O)c1cc(Oc2ccc(NC(=O)Nc3ccc(Cl)c(C(F)(F)F)c3)cc2)ccn1	enzyme activity	inhibitor			0.3 µM	inhibition	4%
Nc1nc(Nc2ccccc2)sc1C(=O)c1c(F)cccc1F	enzyme activity	inhibitor			10 µM	remaining activity	47%
CC(C)(C)c1nc2c(s1)c1nc(N)ncc1c1ccc(NS(=O)(=O)c3c(F)cccc3F)c(F)c12	enzyme activity	inhibitor	radiometric		1 µM	remaining activity	41%
COc1cc2ncnc(Nc3ccc(Oc4ccccc4)c(C)c3C)c2cc1OC	enzyme activity	inhibitor			1 µM	inhibition	10%
COc1cc(-c2cc(-c3ccc(N4CCNCC4)cc3)cnc2C)cc(OC)c1OC	enzyme activity	inhibitor			1 µM	inhibition	8%
CC(C)(C)c1nc2c3cc[nH]c(=O)c3c3cc(F)ccc3c2[nH]1	cell-free assay				0.5 µM	remaining signal	5.23%
